# From ChEMBL document CHEMBL1782051, “Synthesis and biological evaluation of novel gamma-carboline analogues of Dimebon as potent 5-HT6 receptor antagonists” (Bioorg Med Chem Lett, 2009)
# Key:
# [1] = biological target: T1, Histamine H1 receptor (Homo sapiens, UniProt P35367); test: Antagonist activity at human histamine H1 receptor in SK-N-SH cells assessed as inhibition of histamine-induced calcium level increase during phase-1 compound incubated before histamine addition by Fura-2 based fluorometric assay; format: functional, cell-based
# T1 sequence (P35367 whole entry): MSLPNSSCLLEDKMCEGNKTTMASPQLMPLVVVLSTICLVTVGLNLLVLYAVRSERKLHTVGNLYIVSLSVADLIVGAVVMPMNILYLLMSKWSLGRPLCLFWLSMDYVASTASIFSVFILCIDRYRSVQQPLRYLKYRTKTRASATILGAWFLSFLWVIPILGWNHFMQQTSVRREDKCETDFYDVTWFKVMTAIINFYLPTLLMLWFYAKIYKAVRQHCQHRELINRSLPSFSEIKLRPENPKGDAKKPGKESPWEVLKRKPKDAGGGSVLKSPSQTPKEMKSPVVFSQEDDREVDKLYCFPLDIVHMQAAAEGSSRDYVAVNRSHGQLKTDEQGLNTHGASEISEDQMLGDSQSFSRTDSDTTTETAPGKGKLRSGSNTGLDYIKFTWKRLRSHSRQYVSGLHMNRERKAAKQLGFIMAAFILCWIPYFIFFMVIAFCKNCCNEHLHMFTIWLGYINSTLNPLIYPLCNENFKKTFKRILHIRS
# Method in brief: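 H1 receptor Ca-dependent signalling was measured in SK-N-SH cells as blockade of histamine-induced calcium flow in phase-I. IC50 values were reported.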
# [2] = biological target: 5-hydroxytryptamine receptor 6 (Homo sapiens, UniProt P50406); test: Antagonist activity at human recombinant 5-HT6 receptor expressed in HEK293 cells assessed as inhibition of serotonin-induced intracellular cAMP accumulation by LANCE technique; format: functional, cell-based
# Chain of 5-hydroxytryptamine receptor 6 (P50406 whole entry): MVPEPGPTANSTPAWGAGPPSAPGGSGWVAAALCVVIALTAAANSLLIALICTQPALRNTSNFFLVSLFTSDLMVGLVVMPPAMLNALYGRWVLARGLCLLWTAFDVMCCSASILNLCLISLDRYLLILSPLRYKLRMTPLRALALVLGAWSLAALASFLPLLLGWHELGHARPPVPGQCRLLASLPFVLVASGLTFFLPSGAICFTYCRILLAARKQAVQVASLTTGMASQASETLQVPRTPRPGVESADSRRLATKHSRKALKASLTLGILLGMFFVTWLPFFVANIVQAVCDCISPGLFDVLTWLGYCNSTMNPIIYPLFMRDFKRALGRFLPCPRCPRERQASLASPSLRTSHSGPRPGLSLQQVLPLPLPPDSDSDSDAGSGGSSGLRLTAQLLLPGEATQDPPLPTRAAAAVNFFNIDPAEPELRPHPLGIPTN
# Method in brief: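 Cells continuously express recombinant human 5-HT6 receptors. Serotonin stimulation raises intracellular cyclic AMP, which was monitored continuously by LANCE technology. Read-out was inhibition of the serotonin-dependent cAMP response.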
# [3] = biological target: T1, Histamine H1 receptor; test: Antagonist activity at human histamine H1 receptor in SK-N-SH cells assessed as inhibition of histamine-induced calcium flow during phase-II compound dosed after histamine addition by Fura-2 based fluorometric assay; format: functional
# [4] = biological target: Glutamate NMDA receptor (Rattus norvegicus) (UniProt P35439+Q00959+Q00960+Q00961+Q62645+Q8VHN2+Q9R1M7); test: Inhibition of NMDA receptor in rat brain cortical neurons assessed as blocking of NMDA-induced currents; format: tissue-based
# [5] = Inhibition of L-type calcium channel
# [6] = Neuroprotective activity in cerebellum cell culture assessed as protection against beta-amyloid fragment Abeta (25-35)-induced neurotoxicity; format: functional, tissue-based
# [7] = biological target: Cholinesterase (Homo sapiens, UniProt P06276); test: Inhibition of BuChE
# Chain of Cholinesterase (P06276 whole entry): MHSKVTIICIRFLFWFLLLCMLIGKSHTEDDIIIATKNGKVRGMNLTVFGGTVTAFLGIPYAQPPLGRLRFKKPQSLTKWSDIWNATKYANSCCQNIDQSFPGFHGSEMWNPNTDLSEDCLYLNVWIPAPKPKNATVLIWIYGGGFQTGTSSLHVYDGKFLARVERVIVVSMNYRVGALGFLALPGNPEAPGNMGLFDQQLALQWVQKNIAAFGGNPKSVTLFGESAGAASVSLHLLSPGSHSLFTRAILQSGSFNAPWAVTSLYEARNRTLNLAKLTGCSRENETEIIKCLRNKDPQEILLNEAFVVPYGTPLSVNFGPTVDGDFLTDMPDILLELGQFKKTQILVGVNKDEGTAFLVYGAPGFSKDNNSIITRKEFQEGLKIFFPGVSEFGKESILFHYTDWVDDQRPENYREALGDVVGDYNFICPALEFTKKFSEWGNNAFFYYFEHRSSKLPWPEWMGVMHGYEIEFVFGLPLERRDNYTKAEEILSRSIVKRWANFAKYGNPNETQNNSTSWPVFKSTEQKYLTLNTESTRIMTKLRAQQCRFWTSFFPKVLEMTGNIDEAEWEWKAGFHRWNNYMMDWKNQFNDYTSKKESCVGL
# [8] = biological target: Acetylcholinesterase (Homo sapiens, UniProt P22303); test: Inhibition of AChE
# Chain of Acetylcholinesterase (P22303 whole entry): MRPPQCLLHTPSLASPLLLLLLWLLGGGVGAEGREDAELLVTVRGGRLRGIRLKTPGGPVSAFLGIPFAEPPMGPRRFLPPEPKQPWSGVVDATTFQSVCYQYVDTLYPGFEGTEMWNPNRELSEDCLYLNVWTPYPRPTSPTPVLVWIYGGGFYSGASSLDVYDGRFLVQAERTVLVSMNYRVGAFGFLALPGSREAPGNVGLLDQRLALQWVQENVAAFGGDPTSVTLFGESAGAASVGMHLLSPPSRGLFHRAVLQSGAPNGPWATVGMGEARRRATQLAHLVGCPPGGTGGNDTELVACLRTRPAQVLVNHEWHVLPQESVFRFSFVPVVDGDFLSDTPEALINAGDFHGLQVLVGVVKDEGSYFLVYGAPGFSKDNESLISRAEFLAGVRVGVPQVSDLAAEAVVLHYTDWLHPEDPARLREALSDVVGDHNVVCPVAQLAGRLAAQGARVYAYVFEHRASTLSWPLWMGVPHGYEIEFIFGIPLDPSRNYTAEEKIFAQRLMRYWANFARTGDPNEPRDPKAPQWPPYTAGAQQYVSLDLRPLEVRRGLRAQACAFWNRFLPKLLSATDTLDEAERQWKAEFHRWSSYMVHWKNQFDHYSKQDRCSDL
Structure (SMILES),IC50 [1] [µM],IC50 [3] [µM],IC50 ([2]; read-out: IC50) [µM],further results
CN1CCc2c(c3cc(C(=O)O)ccc3n2CCc2ccncc2)C1,> 10,–,> 10,–
Cc1ccc(CCn2c3c(c4cc(F)ccc42)CN(C)CC3)cn1,0.11,0.73,10.7,–
Cc1ccc2c(c1)c1c(n2CCc2ccncc2)CCN(C)C1,0.16,3.98,0.37,–
Cc1ccc2c(c1)c1c(n2CCc2ccc(C)nc2)CCN(C)C1 [LATREPIRDINE],0.16,1.58,0.89,ED50 [4]: 42 µM; IC50 [5]: 57 µM; EC50 [6]: 25 µM; IC50 [7]: 7.9 µM; IC50 [8]: 45 µM
Cc1ccc2c(c1)c1c(n2CCc2cccnc2)CCN(C)C1,0.5,3.16,0.44,–
CN1CCc2c(c3cc(C(F)(F)F)ccc3n2CCc2ccncc2)C1,0.22,–,6.4,–
COc1ccc2c(c1)c1c(n2CCc2ccncc2)CCN(C)C1,0.39,–,4.34,–
CN1CCc2c(c3cc(F)ccc3n2CCc2ccncc2)C1,0.12,0.47,3.24,–
CN1CCc2c(c3cc(C(F)(F)F)ccc3n2CCc2cccnc2)C1,> 10,–,5.8,–
Cc1ccc2c(c1)c1c(n2CCc2cccnc2)CCN(C2CCN(C)CC2)C1,2.79,–,–,IC50 ([2]; hek293): Not Active
Cc1ccc2c(c1)c1c(n2CCc2ccncc2)CCN(C2CCN(C)CC2)C1,7.57,–,–,IC50 ([2]; hek293): Not Active

# More lines, main results first:
IC50 [1] [µM],IC50 [3] [µM],IC50 ([2]; read-out: IC50) [µM],Structure (SMILES),further results
> 10,–,–,Cc1ccc2c(c1)c1c(n2CCc2ccccn2)CCN(C2CCN(C)CC2)C1,IC50 ([2]; hek293): Not Active
0.32,7.94,2.06,Cc1ccc2c(c1)c1c(n2CCc2cnccn2)CCN(C)C1,–
0.5,10,0.86,Cc1ccc2c(c1)c1c(n2CCc2ccccn2)CCN(C)C1,–
0.12,–,1.04,CN1CCc2c(c3cc(Br)ccc3n2CCc2ccccn2)C1,–
0.56,1.59,1.59,CN1CCc2c(c3cc(C(F)(F)F)ccc3n2CCc2ccccn2)C1,–
4.67,–,8.36,COc1ccc2c(c1)c1c(n2CCc2ccccn2)CCN(C)C1,–
0.12,0.5,8.91,CN1CCc2c(c3ccccc3n2CCc2ccncc2)C1,–
1.82,0.93,15.8,CN1CCc2c(c3ccccc3n2CCc2ccccn2)C1,–
7.16,–,43.2,CN1CCc2c(c3cc(-c4cccnc4)ccc3n2CCc2ccccn2)C1,–
0.94,0.61,2.98,CN1CCc2c(c3cc(F)ccc3n2CCc2ccccn2)C1,–
1.29,–,7.47,CN1CCc2c(c3cc(C#N)ccc3n2CCc2ccccn2)C1,–
0.1,0.41,5.99,CN1CCc2c(c3ccccc3n2CCc2cccnc2)C1,–
0.65,0.93,> 10,CN1CCc2c(c3cc(F)ccc3n2CCc2cccnc2)C1,–
